According to ChEMBL document CHEMBL1123173, “Synthesis and antiherpes virus activity of phosphate and phosphonate derivatives of 9-[(1,3-dihydroxy-2-propoxy)methyl]guanine” (1986):
Calls of active or inactive are those of the source. No cut-off for these calls is given here.

What was measured:
Mus musculus [1] = test: Effect of subcutaneous treatment with compound on HSV-2 induced mortality in mice at 5 mg/kg dose; 2/15; assay type: functional
Method in brief: (§1)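 Female Swiss-Webster mice, about 20 g, challenged intraperitoneally with 5×10^4 PFU of HSV-2 strain G (about ten LD50). Subcutaneous dosing once daily for 4 days, beginning 24 h after infection, with a saline control group. 15 mice per group. Survivor numbers were compared by Fisher exact test and mean survival time (± SD) by Mann-Whitney U test. NS means p > 0.05.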

Mus musculus [2] = test: Effect of subcutaneous treatment with compound on HSV-2 induced mortality in mice at 15 mg/kg dose; NS=Not significant; assay type: functional, organism-based; set-up: dose 15 mg/kg; method in brief: as §1
Mus musculus [3] = test: Effect of subcutaneous treatment with compound on HSV-2 induced mortality in mice at 15 mg/kg dose; assay type: functional; method in brief: as §1
Mus musculus [4] = test: Effect of subcutaneous treatment with compound on HSV-2 induced mortality in mice at 15 mg/kg dose; 0/15; assay type: functional; method in brief: as §1
Mus musculus [5] = test: Effect of subcutaneous treatment with compound on HSV-2 induced mortality in mice at 30 mg/kg dose; assay type: functional; method in brief: as §1
Mus musculus [6] = test: (§2) Effect of subcutaneous treatment with compound on HSV-2 induced mortality in mice at 5 mg/kg dose; NS=Not significant; assay type: functional, organism-based; set-up: dose 5 mg/kg; method in brief: as §1
Vero [7] = test: In vitro antiviral activity was measured against HSV-1 (F delta 305) in Vero cells; assay type: functional; settings: Chlorocebus sabaeus, read-out: ID50 (the source's name)
Vero [8] = test: In vitro antiviral activity was measured against HSV-1(F) in Vero cells; assay type: functional; settings: Chlorocebus sabaeus, read-out: ID50 (the source's name)
Mus musculus [9] = test: Effect of subcutaneous treatment with compound on HSV-2 induced mortality in mice at 30 mg/kg dose; NS=Not significant; assay type: functional, organism-based; set-up: dose 30 mg/kg; method in brief: as §1
Vero [10] = test: In vitro antiviral activity was measured against HSV-2(G) in Vero cells; assay type: functional; settings: Chlorocebus sabaeus, read-out: ID50 (the source's name)
Mus musculus [11] = test: as §2; assay type: functional, organism-based; set-up: dose 5 mg/kg; remark: listed apart in the source
Method in brief: (§3)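 Female Swiss-Webster mice (ca. 20 g) infected intraperitoneally with 5×10^4 PFU HSV-2 strain G (about ten 50% lethal doses). Subcutaneous dosing once daily for 4 days, starting 24 h postinfection; saline controls. Survivors/total recorded, Fisher exact test for survival; mean survival time (± standard deviation) compared by Mann-Whitney U test.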

Mus musculus [12] = test: Effect of subcutaneous treatment with compound on HSV-2 induced mortality in mice at 30 mg/kg dose; 2/15; assay type: functional; method in brief: as §1
Mus musculus [13] = test: (§4) Effect of oral treatment with compound on HSV-2 induced mortality in mice at 10 mg/kg dose; NS=Not significant; assay type: functional, organism-based; set-up: dose 10 mg/kg
Method in brief: (§5)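 Female Swiss-Webster mice, about 20 g, infected intraperitoneally with 5×10^4 PFU of HSV-2 strain G (about ten LD50). Oral dosing once every 24 h for 4 days, starting 24 h post-infection, with a saline-treated control group. Groups of 19–20 mice. Survivors were scored and compared by Fisher exact test. Mean survival time (days ± SD) was compared by Mann-Whitney U test. NS means p > 0.05.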

Vero [14] = test: In vitro antiviral activity was measured against HSV-1 (MP-PAA/DHPG) in Vero cells; assay type: functional; settings: Chlorocebus sabaeus, read-out: ID50 (the source's name)
Mus musculus [15] = test: as §4; assay type: functional, organism-based; set-up: dose 10 mg/kg; remark: listed apart in the source
Method in brief: as §3, with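 “Oral” for “Subcutaneous”, “every 24 h” for “daily”, “recorded, survivor increase tested by” for “recorded,”, “test;” for “test for survival;”, “(days ±” for “(±”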

Mus musculus [16] = test: Effect of oral treatment with compound on HSV-2 induced mortality in mice at 5 mg/kg dose; 8/20; assay type: functional; method in brief: as §5
Mus musculus [17] = test: Effect of oral treatment with compound on HSV-2 induced mortality in mice at 20 mg/kg dose; assay type: functional; method in brief: as §5
Mus musculus [18] = test: (§6) Effect of oral treatment with compound on HSV-2 induced mortality in mice at 5 mg/kg dose; NS=Not significant; assay type: functional, organism-based; set-up: dose 5 mg/kg
Method in brief: as §3, with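 “Oral” for “Subcutaneous”, “every 24 h” for “daily”, “recorded, survivor increase tested by” for “recorded,”, “test;” for “test for survival;”, “(days ±” for “(±”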

Mus musculus [19] = test: Effect of oral treatment with compound on HSV-2 induced mortality in mice at 10 mg/kg dose; 3/20; assay type: functional; method in brief: as §5
Vero [20] = test: In vitro anticellular activity was measured against vero cells; assay type: functional; settings: Chlorocebus sabaeus, read-out: ID50 (the source's name)
Method in brief: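 Cell proliferation assay in uninfected Vero cells.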

Mus musculus [21] = test: as §6; assay type: functional, organism-based; set-up: dose 5 mg/kg; method in brief: as §5; remark: listed apart in the source
Mus musculus [22] = test: Effect of on mean survival time upon oral treatment on HSV-2 induced mortality in mice at 5 mg/kg dose; assay type: functional; method in brief: as §5
Mus musculus [23] = test: Effect of oral treatment with compound on HSV-2 induced mortality in mice at 20 mg/kg dose; 10/20; assay type: functional; method in brief: as §5
Mus musculus [24] = test: Effect of on mean survival time upon oral treatment on HSV-2 induced mortality in mice at 20 mg/kg dose; assay type: functional; method in brief: as §5
MRC5 = test: In vitro antiviral activity was measured against HCMV(AD-169) in MRC5 cells; assay type: functional; settings: Homo sapiens, read-out: ID50 (the source's name)
Mus musculus [25] = test: Effect of on mean survival time upon oral treatment on HSV-2 induced mortality in mice at 10 mg/kg dose; assay type: functional; method in brief: as §5

Nc1nc(N)c2ncn(COC3COP(=O)(O)OC3)c2n1 (configuration not stated)
Survivors (Mus musculus [1]): 2
Survivor increase (Mus musculus [2]): inactive
MST increase (Mus musculus [3]): 0.025
Survivors (Mus musculus [4]): 0
MST increase (Mus musculus [5]): 0.01
Survivor increase (Mus musculus [6]): inactive
IC50 (Vero [7]): 80 µM
IC50 (Vero [8]): 125 µM
Survivor increase (Mus musculus [9]): inactive
IC50 (Vero [10]): > 100 µM
MST increase (Mus musculus [11]): inactive
Survivors (Mus musculus [12]): 2

Nc1ncnc2c1ncn2COC1COP(=O)(O)OC1 (configuration not stated)
IC50 (Vero [8]): 600 µM
IC50 (Vero [10]): > 1000 µM

Nc1nc2c(ncn2COC2COP(=O)(O)OC2)c(=O)[nH]1 (configuration not stated)
Survivor increase (Mus musculus [13]): inactive
IC50 (Vero [14]): 7 µM
MST increase (Mus musculus [15]): inactive
Survivors (Mus musculus [16]): 8
Survivor increase (Mus musculus [17]): 0.01
p-value for mean survival time increase (Mus musculus [17]): <0.01
MST increase (Mus musculus [18]): inactive
Survivors (Mus musculus [19]): 3
IC50 (Vero [20]): 40 µM
Survivor increase (Mus musculus [21]): inactive
MST (Mus musculus [22]): 10.4 days
IC50 (Vero [7]): 0.5 µM
IC50 (Vero [8]): 2 µM
Survivors (Mus musculus [23]): 10
MST (Mus musculus [24]): 11.6 days
IC50 (MRC5): 6 µM
IC50 (Vero [10]): 6 µM
MST (Mus musculus [25]): 10.6 days
